Bioassay records: PubChem BioAssay, The Scripps Research Institute Molecular Screening Center
Only some compounds are listed: those with a hit (about 3.4% of all), similar ones and a draw of the others.
ROCK2 inh – inhibitors of human ROCK2 kinase, primary screen, biochemical, high-throughput, luminescence. purified ROCK2, Kinase-Glo ATP depletion luminescence. inhibition, % at 6 µM. actives 0.35% (n = 60,000). AID 604, 2007;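 active = inhibition above the screen-wide mean inhibition plus 3 SD, cut at about 18% in these data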;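 note: plate controls were DMSO wells for no effect and Y-27632 control wells after no-enzyme background subtraction for full effect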
MMP-13 inhibitor – human MMP13 inhibitors, primary screen, biochemical, FRET peptide cleavage | inhibition, % at 4 µM | actives 0.07% (n = 65,000) | MMP-13 fTHP FRET cleavage, Mca fluorescence | Collagenase 3 (Homo sapiens), P45452 | AID 570, 2006;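 active = inhibition above the mean of compound-free control plate wells plus 3 SD, cut at about 14% in these data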;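 note: 0% = DMSO wells and 100% = wells with reference MMP-13 inhibitor after basal subtraction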
PKA kinase inh – inhibitors of human PKA kinase activity, primary screen, biochemical, ATP-depletion luminescence, Kemptide substrate. cAMP-dependent protein kinase catalytic subunit alpha (Homo sapiens), P17612. PKA Kemptide phosphorylation, Kinase-Glo ATP luminescence. inhibition, % at 6 µM. actives 0.1% (n = 65,000);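 active = inhibition above the screen-wide mean inhibition plus 3 SD, cut at about 21% in these data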
RORa activator – activators of orphan receptor RORA, primary screen, cell-based, luminescence. Nuclear receptor ROR-alpha (Homo sapiens), P35398. CHO-K1 Gal4-RORA LBD luciferase reporter; percent increase over mock-subtracted basal signal. activation, % at 10 µM. actives 1.5% (n = 65,000);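 active = activation above the mean of all tested compounds plus 3 SD, cut at about 49% in these data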;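 note: 0% = DMSO-treated RORA cells and 100% = added signal equal to DMSO minus mock-transfected cells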
Target sequence (P35398 whole entry, looked up, the tested form may be a part): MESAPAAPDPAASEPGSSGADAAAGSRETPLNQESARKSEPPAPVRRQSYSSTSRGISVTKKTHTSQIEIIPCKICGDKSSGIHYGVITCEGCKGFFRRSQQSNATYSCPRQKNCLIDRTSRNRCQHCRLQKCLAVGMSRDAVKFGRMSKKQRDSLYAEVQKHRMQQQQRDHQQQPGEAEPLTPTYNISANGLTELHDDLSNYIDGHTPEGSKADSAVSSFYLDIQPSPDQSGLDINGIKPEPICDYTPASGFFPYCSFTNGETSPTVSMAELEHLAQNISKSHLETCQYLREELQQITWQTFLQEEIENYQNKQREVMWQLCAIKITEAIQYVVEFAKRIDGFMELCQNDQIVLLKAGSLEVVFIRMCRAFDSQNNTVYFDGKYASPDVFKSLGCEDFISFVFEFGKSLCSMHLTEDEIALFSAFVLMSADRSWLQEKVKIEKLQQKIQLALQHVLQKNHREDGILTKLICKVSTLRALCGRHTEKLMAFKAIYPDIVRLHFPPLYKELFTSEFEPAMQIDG
SF1 activator – activators of human SF-1, primary screen, cell-based, CHO-K1, Gal4-SF-1 LBD, luciferase luminescence; Steroidogenic factor 1 (Homo sapiens), Q13285; CHO-K1 Gal4-SF-1 LBD luciferase reporter; % increase over DMSO SF-1-specific signal; activation, % at 10 µM; actives 1.9% (n = 65,000);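 active = activation above the mean activation of all tested compounds plus 3 SD, cut at about 50% in these data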
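Compound – one dose, 10 µM compound, 1% DMSO · Test system – transient Gal4-SF-1 LBD reporter, CHO-K1 · Input – 4,000 cells in each well · Read-out basis – percent activation relative to DMSO median and mock-transfected background · Replicates – single measurement per compound · Technique – steady-glow luciferase luminescence, read after 15 min reagent incubation · Timing – 20 h compound treatment, 37 °C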
JNK3 inh – JNK3 kinase activity inhibitors, primary screen, biochemical, human, purified enzyme; HTS; inhibition, % at 8 µM; actives 0.61% (n = 60,000); in the data active = inhibition above about 17%;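 note: 0% = DMSO and 100% = reference inhibitor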
An asterisk follows results filed as active; x = not tested or not shown.

SMILES	ROCK2 inh	MMP-13 inhibitor	PKA kinase inh	RORa activator	SF1 activator	JNK3 inh
CCCCOC(=O)Cn1c(=O)c2c(nc(Br)n2Cc2ccccc2)n(C)c1=O	1	1	3	1	3	2
O=C(NCCCn1ccnc1)c1cc(-c2cccs2)on1	7	-1	1	92*	67*	-3
O=C(CC(=O)c1ccccc1)Nc1ccc2c(c1)OCCO2	5	3	9	10	61*	2
O=c1cc(Nc2ccc3c(c2)OCCO3)[nH]c(=O)n1-c1ccc(Cl)cc1	-2	1	-5	50*	40	-5
O=C(Cn1cnc2ccccc2c1=O)Nc1ccc2c(c1)OCCO2	-3	6	-4	42	59*	3
C=CCn1c(-c2ccc(OC)cc2)nc2ccccc21	-1	-7	-5	42	41	3
CCOC(=O)c1ccc(NC(=O)c2nn(C)cc2Br)cc1	6	8	4	76*	47	2
COc1cc2ccccc2cc1C(=O)Nc1cccnc1	0	1	-4	77*	50*	1
CCOC(=O)c1ccc2nc(NC(=O)C(C)C)sc2c1	1	3	-7	68*	43	7
COc1cc(C2=NOC(C(=O)NCc3ccco3)C2)cc(OC)c1OC (stereo not drawn)	7	1	10	82*	55*	-2
COc1cc(C)nc(N2CCCC(C(=O)Nc3cccc(Cl)c3Cl)C2)n1 (stereo not drawn)	x	4	3	3	-11	x
c1ccc(OCCSc2nnnn2-c2ccccc2)cc1	3	0	0	35	63*	-3
O=C(Nc1cccc(-c2cn3ccccc3n2)c1)c1cnccn1	x	4	2	46	52*	x
COc1ccc2c(c1OC)C(=O)N(c1nccs1)C2	3	-11	11	19	75*	-3
CCCCC(=O)Nc1cccc(-c2cn3ccsc3n2)c1	8	1	8	58*	30	4
Cc1cc(NC(=O)CSc2ccc3nnc(-c4cccs4)n3n2)no1	2	-7	6	13	-4	-5
CCOC(=O)c1c2n(c3ccc(O)cc13)CCC2	x	1	-4	-14	-11	x
CC1(C)Cc2nc3sc4c(SCC(=O)NCc5ccco5)ncnc4c3cc2CO1	-7	-2	-9	28	81*	-10
Cc1ccnc(Nc2nc(-c3c(C)nc4sccn34)cs2)c1	4	-7	6	-8	31	34*
O=C1OCCC1Sc1nc2cc(Cl)ccc2s1 (stereo not drawn)	6	1	9	-30	13	-3
CC(=O)c1sc(NC(=O)C2COc3ccccc3O2)nc1C (stereo not drawn)	4	-3	-2	10	6	9
Cc1cccc(NC(=O)C2CCN(S(=O)(=O)c3cccc4cccnc34)CC2)n1	3	3	9	-2	2	-6
OC(COc1ccc2ccccc2c1Cl)CN1CCOCC1 (stereo not drawn)	6	3	12	49	54*	8
O=C(NCCN1C(=O)CSC1=O)c1ccccc1	-1	3	4	19	6	-7
Cc1ccc(NC(=O)c2noc3c2CCCCC3)cc1C	2	-6	3	-4	-1	-8
SMILES	ROCK2 inh	MMP-13 inhibitor	PKA kinase inh	RORa activator	SF1 activator	JNK3 inh
CCN(CCCNC(=O)c1[nH]c(C)c(C(C)=O)c1C)c1ccccc1	6	-2	14	-13	4	-1
O=C(NC1CCCc2ccccc21)C1CCN(c2c(N3CCCC3)c(=O)c2=O)CC1 (stereo not drawn)	-3	-1	4	6	12	-7
CC(=O)c1sc(N2C(=O)c3oc4ccccc4c(=O)c3C2c2ccc(C)o2)nc1C (stereo not drawn)	3	-1	1	0	22	5
CC1CCc2nc(N)c(C#N)c(-c3ccncc3)c2C1 (stereo not drawn)	5	-13	2	-18	1	17*
CC(C)OC(=O)CSc1nnc(-c2cnccn2)n1-c1ccccc1	4	3	0	16	5	-2
Cc1c(C(=O)NCC2CCCO2)oc2ccc3c(c12)C(=O)CC(C)(C)O3 (stereo not drawn)	-6	-37	2	11	62*	-1
COc1cc(N2C(=O)NC3CC2(C)Oc2ccc(Br)cc23)cc(OC)c1OC (stereo not drawn)	6	5	12	-2	-3	0
N#CC(C(=O)NC1CCCCC1)c1nc2ccccc2nc1N1CCCCC1 (stereo not drawn)	3	-1	2	-10	-3	-3
Cc1cc(C(=O)Nc2nc3c(s2)CCCC3)cs1	-5	-4	-2	-22	3	5
O=C1N=C(N2CCOCC2)S/C1=C1\C(=O)N(Cc2ccccc2)c2ccc(Br)cc21	4	-3	12	12	15	5
Cc1cccn2c(=O)c3cc(C(=O)N4CCN(c5ccccc5)CC4)n(C)c3nc12	10	-5	10	-9	-2	0
COc1ccc(Cc2nnc(NC(=O)C3CCCO3)s2)cc1 (stereo not drawn)	8	4	14	3	-2	2
O=C(COc1ncnc2ccccc12)c1ccc2c(c1)OCCO2	6	2	17	-1	58*	-4
CCCCC(=O)Nc1cccc(-c2nnc(-c3ccccc3)o2)c1	5	0	3	68*	33	1
Cc1noc(C)c1C(=O)OCC(=O)c1cc(C)n(Cc2ccccc2Cl)c1C	2	6	2	49*	29	2
O=C(Nc1nc2ccc(S(=O)(=O)N3CCCCC3)cc2s1)c1ccncc1	0	8	-1	15	-1	6
OC(COc1ccccc1Cl)CN1CCN(CC(O)COc2ccccc2Cl)CC1 (stereo not drawn)	6	5	7	15	18	3
CC(C)(C)c1ccccc1OCCCCCNCCO	6	0	13	-18	8	-2
COc1cc2nc(=S)n3[nH]c(CCn4nc(C)cc4C)nc3c2cc1OC	0	8	1	-48	-61	-1
CN1CCN(/C=N/c2sc3c(c2C#N)CCCCC3)CC1	10	8	3	34	54*	0
O=C(CCn1c(=O)sc2ccccc21)Nc1nccs1	x	-1	-3	53*	27	x
Cc1ccc2nc(NC(=O)COC(=O)c3ccco3)sc2c1	x	4	2	61*	30	x
Cc1ccc(NC(=O)COc2ccc(/C(N)=N/O)cc2)cc1C	x	8	10	7	-8	x
COc1ccccc1N1CCN(C(c2cccs2)c2nnnn2C2CCCC2)CC1 (stereo not drawn)	-1	3	3	-6	1	-4
CN(C)S(=O)(=O)c1ccc2nc(NC(=O)c3cccnc3)sc2c1	-5	2	-9	33	62*	4
